The source made the active and inactive calls. No cut-off for these calls is given here.
Experiments:
Wee1-like protein kinase [1] = molecular target: T1, Wee1-like protein kinase (Homo sapiens, UniProt P30291); assay: Inhibition of WEE1 in human NCI-H1299 cells assessed as reduction in Cdc2 phosphorylation at Tyr15 residue measured after 6 hrs by ELISA; format: cell-based
NCI-H1299 = assay: Antiproliferative activity against human NCI-H1299 cells after 72 hrs by cell titer glo assay; format: functional, cell-based; conditions: NCI-H1299, 72 h
Wee1-like protein kinase [2] = molecular target: T1, Wee1-like protein kinase; assay: Binding affinity to wild type N-terminal GST-tagged human WEE1 catalytic domain (215 to 646 residues) expressed in baculovirus expression system measured after 1 hr by TR-FRET assay
[3] = Clearance in mouse microsomes; format: ADME, Microsome
MX1 [4] = assay: (§1) Antitumor activity against BRCA1/p53 deficient human MX1 cells xenografted in SCID mouse assessed as tumor growth inhibition at 25 mg/kg/day, po administered every other 2 days for 4 times starting 24 days post-tumor innoculation and measured twice weekly; format: functional, organism-based
[5] = Half life in iv dosed mouse; format: ADME, organism-based; conditions: in vivo
[6] = AUC in po dosed mouse; format: ADME, organism-based; conditions: in vivo
MX1 [7] = assay: as §1, with “Potentiation of irinotecan-induced antitumor” for “Antitumor”, “starting from” for “starting”, “weekly relative to control” for “weekly”; format: functional; conditions: read-out: TGI
How it was run: (§2)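 MX-1 brei (homogenized tumour cell suspension) was injected subcutaneously into the flank of SCID mice. Treatment started at tumour volume ~350 mm³, with dosing beginning on day 24. Arms were vehicle, irinotecan 10 mg/kg/day Q4Dx4, or irinotecan 10 mg/kg/day Q4Dx4 plus test agent 25 mg/kg/day QD, 2 days on/2 days off, for 4 cycles. Tumour volumes were measured twice weekly.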

MX1 [8] = assay: as §1, with “Potentiation of irinotecan-induced antitumor” for “Antitumor”, “delay” for “inhibition”, “weekly relative to irinotecan” for “weekly”; format: functional; how it was run: as §2
MX1 [9] = assay: as §1, with “Potentiation of irinotecan-induced antitumor” for “Antitumor”, “times” for “times starting”, “weekly for 43 days in presence relative to irinotecan” for “weekly”; format: functional; conditions: read-out: TGI; how it was run: as §2
[10] = Clearance in iv dosed mouse; format: ADME, organism-based; conditions: in vivo
[11] = Oral bioavailability in mouse; format: ADME, organism-based; conditions: in vivo

T1 sequence (P30291 whole entry): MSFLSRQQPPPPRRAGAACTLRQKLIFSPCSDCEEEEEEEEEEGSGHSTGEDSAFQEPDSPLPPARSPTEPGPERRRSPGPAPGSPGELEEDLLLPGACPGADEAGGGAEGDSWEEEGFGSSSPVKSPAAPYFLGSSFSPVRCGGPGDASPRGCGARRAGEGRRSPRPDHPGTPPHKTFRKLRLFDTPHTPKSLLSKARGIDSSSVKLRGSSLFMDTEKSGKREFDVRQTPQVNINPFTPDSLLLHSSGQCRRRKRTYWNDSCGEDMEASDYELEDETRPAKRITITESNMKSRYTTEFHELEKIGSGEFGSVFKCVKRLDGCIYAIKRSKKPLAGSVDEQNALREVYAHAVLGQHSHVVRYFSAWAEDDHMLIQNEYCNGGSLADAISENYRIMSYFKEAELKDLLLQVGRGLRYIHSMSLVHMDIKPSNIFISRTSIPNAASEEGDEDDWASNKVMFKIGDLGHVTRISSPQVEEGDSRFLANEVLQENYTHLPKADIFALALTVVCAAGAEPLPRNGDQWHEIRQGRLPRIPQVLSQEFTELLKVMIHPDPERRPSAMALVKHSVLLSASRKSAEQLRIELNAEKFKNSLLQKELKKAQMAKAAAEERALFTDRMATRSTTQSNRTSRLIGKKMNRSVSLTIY

SMILES	EC50 (Wee1-like protein kinase [1]) [nM]	EC50 (NCI-H1299) [nM]	Ki (Wee1-like protein kinase [2]) [nM]	CLint scaled [3] [mL/min/kg]	also measured
CN(C)CCn1cc(-c2c(Cl)cccc2Cl)c(=O)c2cnc(Nc3ccc(N4CCN(C)CC4)cc3)nc21	2850	7650	24.4	1970	–
CN1CCN(c2ccc(Nc3ncc4c(=O)c(-c5c(Cl)cccc5Cl)cn(C)c4n3)cc2)CC1	79	520	–	270	–
CN1Cc2cc(Nc3ncc4c(=O)c(-c5c(Cl)cccc5Cl)c[nH]c4n3)ccc2C2(CC2)C1	29	330	0.6	532	–
CN1Cc2cc(Nc3ncc4c(=O)c(-c5c(Cl)cccc5Cl)cn(C5CC5)c4n3)ccc2C2(CC2)C1	31	390	–	458	–
CN1Cc2cc(Nc3ncc4c(=O)n(-c5c(Cl)cccc5Cl)cc(C(F)F)c4n3)ccc2C2(CC2)C1	18	140	0.6	753	–
C=Cc1cn(-c2c(Cl)cccc2Cl)c(=O)c2cnc(Nc3ccc4c(c3)CN(C)CC43CC3)nc12	21	80	0.3	463	–
CN1Cc2cc(Nc3ncc4c(=O)c(-c5c(Cl)cccc5Cl)cn(C)c4n3)ccc2C2(CC2)C1	11	100	0.3	413	TGI (MX1 [4]): Active; half-life [5]: 2.7 h; AUC [6]: 6.2 µM·h; inhibition in vivo at 25 mg/kg/day (MX1 [7]): 88%; Activity (MX1 [8]): 48%; inhibition in vivo at 25 mg/kg/day (MX1 [9]): 57%; clearance [10]: 25 mL/min/kg; bioavailability [11]: 44%
CN1CCN(c2ccc(Nc3ncc4c(=O)c(-c5c(Cl)cccc5Cl)cn(-c5ccccc5)c4n3)cc2)CC1	246	500	0.2	–	–
CN1CCN(c2ccc(Nc3ncc4c(=O)c(-c5c(Cl)cccc5Cl)cn(C5COC5)c4n3)cc2)CC1	324	1720	–	582	–

Second part, led by results:

EC50 (Wee1-like protein kinase [1]) [nM]	EC50 (NCI-H1299) [nM]	Ki (Wee1-like protein kinase [2]) [nM]	CLint scaled [3] [mL/min/kg]	SMILES	also measured
–	–	1.1	635	CN1Cc2cc(Nc3ncc4c(=O)n(-c5c(F)cccc5Cl)c5nccn5c4n3)ccc2C(C)(C)C1	–
28	130	0.5	727	Cc1cn(-c2c(Cl)cccc2Cl)c(=O)c2cnc(Nc3ccc4c(c3)CN(C)CC43CC3)nc12	–
25	60	–	320	CN1Cc2cc(Nc3ncc4c(=O)n(-c5c(Cl)cccc5Cl)cc(CO)c4n3)ccc2C2(CC2)C1	–
4020	> 10000	0.2	482	CN1CCN(c2ccc(Nc3ncc4c(=O)c(-c5c(Cl)cccc5Cl)cn(CC(C)(C)O)c4n3)cc2)CC1	–
19	210	–	–	CCn1cc(-c2c(Cl)cccc2Cl)c(=O)c2cnc(Nc3ccc4c(c3)CN(C)CC43CC3)nc21	–
22	460	1	582	CN1CCN(c2ccc(Nc3ncc4c(=O)c(-c5c(Cl)cccc5Cl)cn(C5CC5)c4n3)cc2)CC1	–

Reference: ChEMBL document CHEMBL4387719, “Investigation of biaryl heterocycles as inhibitors of Wee1 kinase” (Bioorg Med Chem Lett, 2019)
